As usually defined, the IC50 is the concentration that gives 50% inhibition. For orientation: inhibition means the percentage by which the read-out fell short of the control.

Calls of active or inactive are those of the source. The rule behind the calls is not given here.

We go through one compound from ChEMBL document CHEMBL3877241 (J Med Chem, 2016).

The target in test [1] is Histone deacetylase 1 (Homo sapiens, UniProt Q13547). Put plainly: Inhibition of full length human recombinant C-terminal FLAG/His-tagged HDAC1 (1 to 482 residues) expressed in sf21 cells preincubated with enzyme followed by fluorogenic Arg-His-Lys-Lys(Ac)-AMC substrate addition measured after 2 hrs by fluorescence assay.
In test [2] the target is Tyrosine-protein kinase JAK1 (Homo sapiens) (UniProt P23458). In words: Inhibition of JAK1 (unknown origin) at 0.1 uM preincubated for 20 mins followed by [33P]ATP addition measured after 120 mins by Hotspot assay relative to control. An outline of the steps:
(§1)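 Radiometric HotSpot kinase assay. Buffer: 20 mM HEPES pH 7.5, 10 mM MgCl2, 1 mM EGTA, 0.02% Brij35, 0.02 mg/mL BSA, 0.1 mM Na3VO4, 2 mM DTT, 1% DMSO. Compound added about 20 min before ATP/[33P]ATP (10 μM final). Reactions run 120 min at 25 °C, spotted on P81 filters and washed in phosphoric acid. Activity expressed relative to DMSO after background subtraction. Single-concentration panel at 100 nM in duplicate.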

Test [3] deals with Tyrosine-protein kinase JAK3 (Homo sapiens) (UniProt P52333). In words: Inhibition of JAK3 (unknown origin) at 0.1 uM preincubated for 20 mins followed by [33P]ATP addition measured after 120 mins by Hotspot assay relative to control. An outline of the steps: as §1
The target in test [4] is Receptor-type tyrosine-protein kinase FLT3 (Homo sapiens) (UniProt P36888). In words: Inhibition of FLT3 (unknown origin) at 0.1 uM preincubated for 20 mins followed by [33P]ATP addition measured after 120 mins by Hotspot assay relative to control. An outline of the steps:
as §1

The target in test [5] is Histone deacetylase 2 (Homo sapiens, UniProt Q92769). In words: Inhibition of full length human recombinant C-terminal GST-tagged HDAC2 (1 to 488 residues) expressed in insect cells preincubated with enzyme followed by fluorogenic Arg-His-Lys-Lys(Ac)-AMC substrate addition measured after 2 hrs by fluorescence assay.
Test [6] addresses High affinity nerve growth factor receptor (Homo sapiens, UniProt P04629). In words: Inhibition of human NTRK1 (G475 to G790 residues) expressed in mammalian expression system assessed as residual activity at 100 nM by KINOMEScan assay relative to control. An outline of the steps:
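DiscoveRx competition-binding panel of 97 kinases, measuring binding to the kinase ATP site rather than catalytic turnover. The test compound was run at a single 100 nM concentration. Results are given as % of control binding.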

A short description of test [7]: Antiproliferative activity against human HCT116 cells after 72 hrs by MTT assay. The class given is functional, cell-based. As to conditions: HCT-116, 72 h. The method, boiled down:
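MTT viability after 72 h exposure. Cells seeded at 2500/well and left 24 h before compound addition; DMSO at 0.5% v/v final. MTT added in FBS-free medium for 3 h at 37 °C, formazan dissolved in DMSO, absorbance read at 570 nm. IC50 from a sigmoidal fit of % viability vs log concentration; triplicates on separate occasions using two different stock solutions.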
A general note: Tetrazolium dyes change colour on reduction, which living cells bring about.

Test [8] can be described thus: Antiproliferative activity against human PC3 cells after 72 hrs by MTT assay. The class given is functional, cell-based. The following applies: PC-3, 72 h.
For test [9], the target named is T1, Protein deacetylase HDAC6 (Homo sapiens) (UniProt Q9UBN7).
T1 sequence (whole entry): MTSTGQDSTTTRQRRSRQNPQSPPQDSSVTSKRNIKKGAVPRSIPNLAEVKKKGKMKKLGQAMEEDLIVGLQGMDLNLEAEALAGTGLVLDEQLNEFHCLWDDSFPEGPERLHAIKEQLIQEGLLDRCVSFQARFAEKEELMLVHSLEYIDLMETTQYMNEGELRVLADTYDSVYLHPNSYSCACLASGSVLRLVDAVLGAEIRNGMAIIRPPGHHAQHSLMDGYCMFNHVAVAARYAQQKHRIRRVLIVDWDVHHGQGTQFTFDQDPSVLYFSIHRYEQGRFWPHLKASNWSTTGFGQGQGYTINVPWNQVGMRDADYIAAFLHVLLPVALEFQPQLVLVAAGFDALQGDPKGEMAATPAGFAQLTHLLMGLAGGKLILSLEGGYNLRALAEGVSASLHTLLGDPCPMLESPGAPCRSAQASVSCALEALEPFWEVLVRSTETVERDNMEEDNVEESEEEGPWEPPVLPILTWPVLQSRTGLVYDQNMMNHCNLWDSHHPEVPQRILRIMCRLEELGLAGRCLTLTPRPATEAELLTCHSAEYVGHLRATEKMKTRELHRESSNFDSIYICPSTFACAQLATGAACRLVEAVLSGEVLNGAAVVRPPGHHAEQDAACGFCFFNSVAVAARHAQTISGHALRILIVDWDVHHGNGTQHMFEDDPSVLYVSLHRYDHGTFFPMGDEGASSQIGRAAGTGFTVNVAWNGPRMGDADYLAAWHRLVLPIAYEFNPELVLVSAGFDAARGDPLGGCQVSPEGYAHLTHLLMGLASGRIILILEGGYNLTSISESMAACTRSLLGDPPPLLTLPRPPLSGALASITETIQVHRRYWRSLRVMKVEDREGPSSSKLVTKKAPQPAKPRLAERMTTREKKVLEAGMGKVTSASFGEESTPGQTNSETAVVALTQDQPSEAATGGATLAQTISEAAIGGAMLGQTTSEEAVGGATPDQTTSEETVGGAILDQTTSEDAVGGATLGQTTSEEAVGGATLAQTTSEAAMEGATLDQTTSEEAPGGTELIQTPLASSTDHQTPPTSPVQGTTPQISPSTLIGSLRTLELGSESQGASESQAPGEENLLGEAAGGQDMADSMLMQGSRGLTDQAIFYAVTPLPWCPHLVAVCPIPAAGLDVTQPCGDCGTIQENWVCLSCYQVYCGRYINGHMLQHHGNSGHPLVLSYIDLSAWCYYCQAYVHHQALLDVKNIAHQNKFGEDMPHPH
In words: Inhibition of HDAC6 in HEL 92.1.7 cells harboring JAK2 V617F mutant assessed as increase in acetylated tubulin level at 0.1 uM after 1 hr by immunoblot method. The class given is cell-based. An outline of the steps: (§2)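 HEL92.1.7 cells seeded at 5x10^5/mL and treated 1 h at 0, 0.1, 0.5 and 1 μM. Lysed in RIPA with phosphatase/protease inhibitors, run on 10% SDS-PAGE and blotted to PVDF. Probed for acetyl-tubulin, acetyl-H3 (Lys9/Lys14), p-JAK2 (Y1007/1008) and p-STAT5 (Tyr694); membranes re-probed for tubulin, H3, JAK2 and STAT5. Quantified by densitometry.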
In general terms: In western blotting, separated proteins are transferred to a membrane and probed.

For test [10], the system named is Tyrosine-protein kinase JAK2 (Homo sapiens), O60674 [V617F]. In words: Inhibition of JAK2 V617F mutant in HEL 92.1.7 cells assessed as decrease in STAT5 phosphorylation at antiproliferative IC50 after 1 hr by immunoblot method. The class given is cell-based. The method, boiled down: as §2
Tyrosine-protein kinase JAK2 (Homo sapiens), O60674 [V617F], sequence (O60674 whole entry V617F): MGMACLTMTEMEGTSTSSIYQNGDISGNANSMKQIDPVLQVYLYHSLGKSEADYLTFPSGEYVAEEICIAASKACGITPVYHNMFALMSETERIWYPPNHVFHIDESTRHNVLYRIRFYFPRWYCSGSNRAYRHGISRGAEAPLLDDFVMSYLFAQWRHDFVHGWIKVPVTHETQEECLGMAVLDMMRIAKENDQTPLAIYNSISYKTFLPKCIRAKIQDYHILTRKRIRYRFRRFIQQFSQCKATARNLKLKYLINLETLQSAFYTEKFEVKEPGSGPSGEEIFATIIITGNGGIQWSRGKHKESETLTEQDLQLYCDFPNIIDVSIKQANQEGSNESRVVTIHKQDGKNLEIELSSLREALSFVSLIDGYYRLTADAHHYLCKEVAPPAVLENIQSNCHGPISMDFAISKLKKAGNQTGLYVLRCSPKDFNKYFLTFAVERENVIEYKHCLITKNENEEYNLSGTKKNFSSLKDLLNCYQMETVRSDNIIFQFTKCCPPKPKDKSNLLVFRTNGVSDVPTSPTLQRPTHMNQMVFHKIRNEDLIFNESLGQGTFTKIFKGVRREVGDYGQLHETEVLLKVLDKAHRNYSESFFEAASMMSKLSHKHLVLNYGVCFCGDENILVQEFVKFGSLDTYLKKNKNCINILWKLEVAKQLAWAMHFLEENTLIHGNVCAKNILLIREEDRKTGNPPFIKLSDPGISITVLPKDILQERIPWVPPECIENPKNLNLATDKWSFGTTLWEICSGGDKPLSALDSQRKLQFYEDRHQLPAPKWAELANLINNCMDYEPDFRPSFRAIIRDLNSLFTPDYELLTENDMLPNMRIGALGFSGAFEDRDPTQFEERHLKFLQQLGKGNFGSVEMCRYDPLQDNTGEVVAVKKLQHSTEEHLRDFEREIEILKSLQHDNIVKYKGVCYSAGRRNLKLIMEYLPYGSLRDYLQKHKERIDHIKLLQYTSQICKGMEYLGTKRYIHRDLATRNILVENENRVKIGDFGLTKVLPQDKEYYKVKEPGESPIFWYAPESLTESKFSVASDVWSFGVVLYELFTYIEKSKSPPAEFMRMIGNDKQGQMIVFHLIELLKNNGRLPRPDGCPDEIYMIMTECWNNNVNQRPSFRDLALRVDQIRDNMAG

Histone deacetylase 2, sequence (Q92769 whole entry, the tested form may be a part): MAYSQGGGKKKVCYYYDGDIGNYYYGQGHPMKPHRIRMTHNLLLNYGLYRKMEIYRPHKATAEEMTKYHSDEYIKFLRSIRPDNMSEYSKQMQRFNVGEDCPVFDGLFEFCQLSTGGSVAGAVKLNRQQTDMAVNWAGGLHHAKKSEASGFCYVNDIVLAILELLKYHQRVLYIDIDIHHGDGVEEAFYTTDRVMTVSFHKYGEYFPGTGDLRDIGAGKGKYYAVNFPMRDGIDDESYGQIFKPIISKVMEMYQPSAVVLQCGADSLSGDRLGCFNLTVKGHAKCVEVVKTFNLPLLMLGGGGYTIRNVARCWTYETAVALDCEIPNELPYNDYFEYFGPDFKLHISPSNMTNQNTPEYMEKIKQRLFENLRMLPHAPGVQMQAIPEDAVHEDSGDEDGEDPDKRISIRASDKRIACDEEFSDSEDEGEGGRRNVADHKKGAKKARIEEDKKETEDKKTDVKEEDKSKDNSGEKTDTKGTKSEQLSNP
High affinity nerve growth factor receptor, sequence (P04629 33-796 limits assumed): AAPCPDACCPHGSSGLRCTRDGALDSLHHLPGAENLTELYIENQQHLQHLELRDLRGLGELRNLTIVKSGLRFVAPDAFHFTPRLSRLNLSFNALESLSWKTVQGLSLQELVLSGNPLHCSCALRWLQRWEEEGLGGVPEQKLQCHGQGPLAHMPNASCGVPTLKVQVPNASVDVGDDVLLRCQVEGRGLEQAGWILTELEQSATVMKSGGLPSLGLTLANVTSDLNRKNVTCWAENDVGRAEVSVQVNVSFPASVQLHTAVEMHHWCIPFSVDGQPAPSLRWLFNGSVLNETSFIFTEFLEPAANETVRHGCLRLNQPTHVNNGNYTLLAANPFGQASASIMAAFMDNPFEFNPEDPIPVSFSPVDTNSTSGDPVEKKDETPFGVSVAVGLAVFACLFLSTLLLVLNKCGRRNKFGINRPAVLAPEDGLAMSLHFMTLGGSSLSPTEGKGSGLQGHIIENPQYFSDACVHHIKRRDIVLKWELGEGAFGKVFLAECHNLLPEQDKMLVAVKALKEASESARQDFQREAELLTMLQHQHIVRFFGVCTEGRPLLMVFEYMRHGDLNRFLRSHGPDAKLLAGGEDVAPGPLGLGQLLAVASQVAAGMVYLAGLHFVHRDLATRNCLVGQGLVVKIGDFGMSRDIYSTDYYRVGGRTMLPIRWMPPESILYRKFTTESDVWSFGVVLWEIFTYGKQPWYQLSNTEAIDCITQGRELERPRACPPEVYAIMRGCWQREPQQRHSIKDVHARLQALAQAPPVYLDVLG
Tyrosine-protein kinase JAK1 (Homo sapiens), sequence (P23458 whole entry): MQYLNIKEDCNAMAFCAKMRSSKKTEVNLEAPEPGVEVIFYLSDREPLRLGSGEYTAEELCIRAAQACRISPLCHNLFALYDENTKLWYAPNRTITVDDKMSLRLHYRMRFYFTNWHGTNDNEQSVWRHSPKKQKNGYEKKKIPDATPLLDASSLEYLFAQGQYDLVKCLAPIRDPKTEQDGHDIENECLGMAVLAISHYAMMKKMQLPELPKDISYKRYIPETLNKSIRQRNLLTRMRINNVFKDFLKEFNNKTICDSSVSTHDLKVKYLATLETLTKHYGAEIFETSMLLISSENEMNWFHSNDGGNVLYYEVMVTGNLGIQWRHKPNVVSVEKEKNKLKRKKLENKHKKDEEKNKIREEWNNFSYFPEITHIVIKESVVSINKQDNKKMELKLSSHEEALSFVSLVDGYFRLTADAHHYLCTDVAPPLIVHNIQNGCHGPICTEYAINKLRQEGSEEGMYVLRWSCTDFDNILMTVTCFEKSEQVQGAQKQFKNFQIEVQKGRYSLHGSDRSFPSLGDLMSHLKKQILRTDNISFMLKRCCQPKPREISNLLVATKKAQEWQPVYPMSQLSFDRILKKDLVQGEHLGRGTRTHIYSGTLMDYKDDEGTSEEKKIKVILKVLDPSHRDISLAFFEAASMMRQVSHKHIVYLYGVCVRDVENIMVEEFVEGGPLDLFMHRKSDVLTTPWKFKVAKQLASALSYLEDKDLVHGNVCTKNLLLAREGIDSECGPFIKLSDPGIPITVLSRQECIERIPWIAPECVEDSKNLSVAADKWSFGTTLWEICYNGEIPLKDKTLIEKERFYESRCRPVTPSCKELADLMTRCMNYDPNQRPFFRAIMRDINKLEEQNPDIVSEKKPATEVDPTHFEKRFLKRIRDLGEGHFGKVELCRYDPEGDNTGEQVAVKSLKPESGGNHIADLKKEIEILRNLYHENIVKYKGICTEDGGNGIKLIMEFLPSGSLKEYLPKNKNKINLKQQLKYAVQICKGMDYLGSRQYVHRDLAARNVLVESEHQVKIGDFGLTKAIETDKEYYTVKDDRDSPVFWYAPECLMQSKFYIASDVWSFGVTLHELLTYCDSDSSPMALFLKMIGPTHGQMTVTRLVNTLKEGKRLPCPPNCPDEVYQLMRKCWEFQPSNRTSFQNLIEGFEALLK
Receptor-type tyrosine-protein kinase FLT3 (Homo sapiens), sequence (P36888 whole entry): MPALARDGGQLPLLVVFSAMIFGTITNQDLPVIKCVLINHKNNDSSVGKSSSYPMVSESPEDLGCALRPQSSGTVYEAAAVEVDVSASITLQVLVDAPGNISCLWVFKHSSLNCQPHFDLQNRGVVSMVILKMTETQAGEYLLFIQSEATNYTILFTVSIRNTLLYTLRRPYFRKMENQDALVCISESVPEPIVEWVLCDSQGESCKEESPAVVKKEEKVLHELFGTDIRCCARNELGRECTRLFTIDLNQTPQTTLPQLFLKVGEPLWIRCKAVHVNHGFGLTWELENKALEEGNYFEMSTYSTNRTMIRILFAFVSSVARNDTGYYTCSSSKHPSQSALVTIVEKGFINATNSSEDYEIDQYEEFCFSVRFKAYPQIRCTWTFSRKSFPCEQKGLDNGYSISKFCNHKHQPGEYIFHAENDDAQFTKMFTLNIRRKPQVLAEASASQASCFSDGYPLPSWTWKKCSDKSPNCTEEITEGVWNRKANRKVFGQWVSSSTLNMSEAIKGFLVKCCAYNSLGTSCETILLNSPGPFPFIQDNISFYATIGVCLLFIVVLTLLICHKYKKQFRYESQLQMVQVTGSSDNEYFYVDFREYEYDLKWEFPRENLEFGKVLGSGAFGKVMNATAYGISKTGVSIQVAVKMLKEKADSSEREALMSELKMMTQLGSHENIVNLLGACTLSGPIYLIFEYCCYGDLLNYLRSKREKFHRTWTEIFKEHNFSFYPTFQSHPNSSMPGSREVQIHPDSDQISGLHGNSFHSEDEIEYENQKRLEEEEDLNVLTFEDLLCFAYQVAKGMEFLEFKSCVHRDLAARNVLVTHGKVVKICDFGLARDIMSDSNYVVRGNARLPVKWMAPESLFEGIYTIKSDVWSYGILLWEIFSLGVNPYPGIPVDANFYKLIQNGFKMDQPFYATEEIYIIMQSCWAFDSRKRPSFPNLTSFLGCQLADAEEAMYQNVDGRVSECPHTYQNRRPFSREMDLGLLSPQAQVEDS
Histone deacetylase 1, sequence (Q13547 whole entry, the tested form may be a part): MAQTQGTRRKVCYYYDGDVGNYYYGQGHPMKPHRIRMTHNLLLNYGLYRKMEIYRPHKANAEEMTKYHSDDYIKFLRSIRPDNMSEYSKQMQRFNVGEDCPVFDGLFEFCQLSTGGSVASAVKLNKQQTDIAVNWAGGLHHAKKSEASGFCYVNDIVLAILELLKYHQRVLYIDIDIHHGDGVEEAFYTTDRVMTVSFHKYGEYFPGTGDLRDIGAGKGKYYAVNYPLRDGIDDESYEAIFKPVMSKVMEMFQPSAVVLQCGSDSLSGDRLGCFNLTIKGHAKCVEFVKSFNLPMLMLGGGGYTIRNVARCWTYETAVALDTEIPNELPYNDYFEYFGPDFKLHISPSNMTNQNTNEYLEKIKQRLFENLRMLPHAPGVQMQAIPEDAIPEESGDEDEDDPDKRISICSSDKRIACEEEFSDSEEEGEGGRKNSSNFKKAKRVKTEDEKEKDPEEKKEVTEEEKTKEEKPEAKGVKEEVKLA

As to `O=C(CCCCCCOc1ccc2cc1COC/C=C/COCc1cccc(c1)-c1ccnc(n1)N2)NO`, the IC50 in [1] came to 222 nM; in test [5], 49 nM; in test [7] it was 2230 nM; in test [8], 1700 nM. The inhibition was 8.7% in test [2], 55% in test [3] and 67% in test [4]. The Activity in test [6] was determined as 13%. Moreover, the inhibition entry in [9] and in [10] was “Active” each time.
